# According to publication PMC12783166 (Clinical Pharmacokinetics, 2025):
# Experiments:
# [1] = Individual predicted steady-state exposures; type: in vivo, human; conditions: for AUC / Cmax: human, plasma, oral
# Method in brief: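 Steady-state AUC24, Ctrough, Cmax and Cavg were derived from each individual's Bayesian post hoc estimates from the final three-compartment population PK model, with sequential zero-/first-order lagged absorption. Values are summarised per […] as mean (SD) and median (5th–95th percentile).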
# [2] = cited from earlier work
# [3] = test system: OATP1B3; conditions: cited from earlier work
# [4] = Phase 2 population PK model; type: in vivo, human; conditions: Phase 2 Model
# [5] = test system: BCRP; conditions: cited from earlier work
# [6] = oral administration of a 60-mg dose
structure (smiles),measurement,setting,value
"C[C@@H]1[C@H](c2c(F)ccc(F)c2F)C[C@H](NC(=O)c2cnc3c(c2)C[C@@]2(C3)C(=O)Nc3ncccc32)C(=O)N1CC(F)(F)F [atogepant, Atogepant]","Time above ½EC90 (4.2 ng/mL or 7 nM), Median (5th to 95th percentile)","[1]; PROGRESS CM, 30 mg BID",24.0 (24.0–24.0) hr
same,"Cavg, Mean (SD)","[1]; PROGRESS CM, 60 mg QD",139 (85) ng/mL
same,"Cavg, Median (5th to 95th percentile)","[1]; PROGRESS CM, 60 mg QD",120 (21.9–908) ng/mL
same,"Ctrough, Mean (SD)","[1]; PROGRESS CM, 60 mg QD",18.8 (24) ng/mL
same,"Ctrough, Median (5th to 95th percentile)","[1]; PROGRESS CM, 60 mg QD",14.4 (2.23–287) ng/mL
same,"Time above ½EC90 (4.2 ng/mL or 7 nM), Mean (SD)","[1]; PROGRESS CM, 60 mg QD",23.9 (0.88) hr
same,"Time above ½EC90 (4.2 ng/mL or 7 nM), Median (5th to 95th percentile)","[1]; PROGRESS CM, 60 mg QD",24.0 (15.5–24.0) hr
same,AUC,"[1]; 10 mg, AUC24, Mean (SD), ADVANCE EM, 10 mg QD",525 ng·h/mL
same,AUC,"[1]; 10 mg, AUC24, Mean (SD), CGP-MD-01 EM, 10 mg QD",461 ng·h/mL
same,AUC,"[1]; 10 mg, AUC24, Median (5th to 95th percentile), ADVANCE EM, 10 mg QD",464 ng·h/mL
same,AUC,"[1]; 10 mg, AUC24, Median (5th to 95th percentile), CGP-MD-01 EM, 10 mg QD",464 ng·h/mL
same,Cmax,"[1]; 10 mg, Mean (SD), ADVANCE EM, 10 mg QD",81.7 ng/mL
same,Cmax,"[1]; 10 mg, Mean (SD), CGP-MD-01 EM, 10 mg QD",74.5 ng/mL
same,Cmax,"[1]; 10 mg, Median (5th to 95th percentile), ADVANCE EM, 10 mg QD",73.3 ng/mL
same,Cmax,"[1]; 10 mg, Median (5th to 95th percentile), CGP-MD-01 EM, 10 mg QD",73.9 ng/mL
same,AUC,"[1]; 30 mg, AUC24, Mean (SD), ADVANCE EM, 30 mg QD",1830 ng·h/mL
same,AUC,"[1]; 30 mg, AUC24, Mean (SD), CGP-MD-01 EM, 30 mg BID",3900 ng·h/mL
same,AUC,"[1]; 30 mg, AUC24, Mean (SD), CGP-MD-01 EM, 30 mg QD",1710 ng·h/mL
same,AUC,"[1]; 30 mg, AUC24, Median (5th to 95th percentile), ADVANCE EM, 30 mg QD",1560 ng·h/mL
same,AUC,"[1]; 30 mg, AUC24, Median (5th to 95th percentile), CGP-MD-01 EM, 30 mg BID",3180 ng·h/mL
same,AUC,"[1]; 30 mg, AUC24, Median (5th to 95th percentile), CGP-MD-01 EM, 30 mg QD",1590 ng·h/mL
same,AUC,"[1]; 30 mg, AUC24, Median (5th to 95th percentile), PROGRESS CM, 30 mg BID",3230 ng·h/mL
same,Cmax,"[1]; 30 mg, Mean (SD), ADVANCE EM, 30 mg QD",271 ng/mL
same,Cmax,"[1]; 30 mg, Mean (SD), CGP-MD-01 EM, 30 mg BID",327 ng/mL
same,Cmax,"[1]; 30 mg, Mean (SD), CGP-MD-01 EM, 30 mg QD",260 ng/mL
same,Cmax,"[1]; 30 mg, Median (5th to 95th percentile), ADVANCE EM, 30 mg QD",244 ng/mL
same,Cmax,"[1]; 30 mg, Median (5th to 95th percentile), CGP-MD-01 EM, 30 mg BID",284 ng/mL
same,Cmax,"[1]; 30 mg, Median (5th to 95th percentile), CGP-MD-01 EM, 30 mg QD",247 ng/mL
same,Cmax,"[1]; 30 mg, Median (5th to 95th percentile), PROGRESS CM, 30 mg BID",296 ng/mL
same,AUC,"[1]; 60 mg, AUC24, Mean (SD), ADVANCE EM, 60 mg QD",3740 ng·h/mL
same,AUC,"[1]; 60 mg, AUC24, Mean (SD), CGP-MD-01 EM, 60 mg BID",7940 ng·h/mL
same,AUC,"[1]; 60 mg, AUC24, Mean (SD), CGP-MD-01 EM, 60 mg QD",3640 ng·h/mL
same,AUC,"[1]; 60 mg, AUC24, Mean (SD), ELEVATE EM, 60 mg QD",3530 ng·h/mL
same,AUC,"[1]; 60 mg, AUC24, Median (5th to 95th percentile), ADVANCE EM, 60 mg QD",3220 ng·h/mL
same,AUC,"[1]; 60 mg, AUC24, Median (5th to 95th percentile), CGP-MD-01 EM, 60 mg BID",6900 ng·h/mL
same,AUC,"[1]; 60 mg, AUC24, Median (5th to 95th percentile), CGP-MD-01 EM, 60 mg QD",3450 ng·h/mL
same,AUC,"[1]; 60 mg, AUC24, Median (5th to 95th percentile), ELEVATE EM, 60 mg QD",3310 ng·h/mL
same,AUC,"[1]; 60 mg, AUC24, Median (5th to 95th percentile), PROGRESS CM, 60 mg QD",2900 ng·h/mL
same,Cmax,"[1]; 60 mg, Mean (SD), ADVANCE EM, 60 mg QD",561 ng/mL
same,Cmax,"[1]; 60 mg, Mean (SD), CGP-MD-01 EM, 60 mg BID",634 ng/mL
same,Cmax,"[1]; 60 mg, Mean (SD), CGP-MD-01 EM, 60 mg QD",545 ng/mL
same,Cmax,"[1]; 60 mg, Median (5th to 95th percentile), ADVANCE EM, 60 mg QD",504 ng/mL
same,Cmax,"[1]; 60 mg, Median (5th to 95th percentile), PROGRESS CM, 60 mg QD",504 ng/mL
same,Area under the concentration–time curve (AUC),[2]; 60-mg dose,~ 3470 ng h/mL
same,Dose proportionality of PK,[2],dose-proportional up to a 300-mg single dose and multiple doses of 170 mg/day
same,Food effect,[2],no clinically significant food effect
same,Half-life (t1/2),[2],~ 11 h
same,Accumulation,[2]; multiple doses,no accumulation
same,Maximum plasma concentration (Cmax),[2]; [6],~ 740 ng/mL
same,Time to achieve a pharmacologically effective concentration,[2]; [6],≤ 30 min
same,Transporter substrate status,[3],substrate
same,Blood-plasma ratio,[4],0.567
same,Lag time [ALAG (h)],[4],0.298 h
same,Effect of solution on ALAG,[4]; fractional covariate effect,−0.191
same,Effect of solution on Frel,[4]; fractional covariate effect,−0.547
same,Apparent clearance healthy participants [CL/F (L/h)],[4]; healthy participants,18.2 L/h
same,Absorption rate constant [ka (/h)],[4]; healthy participants and EM patients,1.31 h⁻¹
same,Apparent clearance patients [CL/F (L/h)],[4]; patients,18.2 L/h
same,Exponential effect of dose on Frel,[4]; power exponent,0.163
same,Exponential effect of dose on ka,[4]; power exponent,−0.252
same,σprop,[4]; proportional residual error,0.339
same,σprop (study CGP-MD-01),[4]; proportional residual error,0.572
same,σprop (study CGP-PK-02),[4]; proportional residual error,0.252
same,ω^2CL/F,[4]; variance of IIV,0.0724
same,ω^2Q/F,[4]; variance of IIV,0.550
same,ω^2ka,[4]; variance of IIV,0.683
same,ω^2IOVFrel,[4]; variance of IOV,0.228
same,Transporter substrate status,[5],substrate
